Source: article PMC3947091 (Molecular imaging and biology : MIB : the official …, 2014)
* marks the point of attachment. DOTA = O=C(O)CN1CCN(CC(=O)O)CCN(CC(=O)*)CCN(CC(=O)O)CC1; Cy5.5 = Cy5.5 near-infrared fluorescence dye

Experiments:
[1] = tested on: U251-Luc tumors; test: NIR optical imaging, orthotopic U251-Luc tumors; format: in vivo, nude mice; details: 24 h after tail vein injection, 10 μg
Outline: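 Orthotopic xenograft made with 3×10⁶ U251-Luc cells stereotaxically implanted in male nude mice (8–10 weeks; 3 mm deep, 1 mm right, 2.5 mm behind bregma). Bioluminescence check on day 10. Tail-vein injection of 10 μg Cy5.5-labeled probe (n=12). NIR imaging at 1, 4 and 24 h (ex 675 nm/30 nm bandwidth, em 695–770 nm); tissues analyzed ex vivo at 24 h. Manual ROI, photons/s/cm².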

[2] = tested on: U87-Luc tumors; format: in vivo, nude mice; details: 10 μg
Outline: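 Male nude mice (8–10 weeks) had 1×10⁶ U87-Luc cells implanted stereotaxically (3 mm deep, 1 mm right, 2.5 mm behind bregma). Tumor take was checked by bioluminescence on day 10 (iv d-luciferin 4 mg/kg). Cy5.5-labeled test probe or scrambled control, 10 μg, given by tail vein. NIR imaging at 1, 4 and 24 h (ex 675 nm, em 695–770 nm). Mice killed at each time point (n=4); organs weighed and imaged ex vivo. Manual ROI, photons/s/cm².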

[3] = tested on: glioblastomas; details: 90 of 139 patients; white light comparison 47 (36 %) of 131 patients; cited from earlier work
[4] = tested on: U87-Luc tumors; test: μPET/CT imaging, orthotopic U87-Luc tumors; format: in vivo, nude mice; details: 1 and 24 h after tail vein injection, 7.4 MBq
Outline: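 Orthotopic U87-Luc nude mice (n=4; 1×10⁶ cells implanted stereotaxically) received ⁶⁴Cu-labeled probe, 7.4 MBq (200 μCi, 0.5–1.0 μg), by tail vein. μPET/CT imaging at 1 and 24 h. Mean activities computed within ROIs drawn on tumor and normal brain, with a 1%-injected-dose standard placed beside the animal.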

[5] = tested on: U251-Luc tumors; test: μPET/CT imaging with blocking experiment, orthotopic U251-Luc tumors; format: in vivo, nude mice
Outline: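 In orthotopic U251-Luc nude mice (n=3), ⁶⁴Cu-labeled probe (7.4 MBq, 0.5–1.0 μg) was given by tail vein, alone or with 50 μg/mouse of unlabeled probe for blocking. μPET/CT at 1 and 24 h. ROIs drawn on tumor, normal brain and a standard holding 1% of the injected dose. Tumor/normal-brain voxel intensity ratio taken from 3D ROIs, reported with SD; Student t test.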

[6] = tested on: U87-Luc tumors (EphB4, CD31 staining); test: Fluorescence microscopy of excised brain sections, U87-Luc tumors; format: in vivo, nude mice; details: EphB4 expression only in tumor microvessels
Outline: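 Brains with implanted tumor excised from probe-injected nude mice after μPET/CT, snap-frozen, cut at 4 μm. Sections fixed in 4% paraformaldehyde 20 min RT, blocked in 10% goat serum 30 min, and incubated overnight at 4 °C with rabbit anti-human EphB4 (1:100) and rat anti-mouse CD31 (1:50). Alexa 488/594 secondaries (1:500), DAPI counterstain, fluorescence microscopy.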

Cy5.5-TNYL-RAWK-DOTA: TNYL-RAW with Cy5.5 at the N-terminus and DOTA at the C-terminus ({Cy5.5}-TNYLFSPNGPIARAWK(DOTA)-NH2)
Cy5.5 NIR fluorescence visualization of tumor in mouse brain [1]: clearly visualized
Brain tumor uptake clearly shown in NIR fluorescence imaging ([2]; U87-Luc tumors, 1, 4 and 24 h after intravenous injection): clearly shown
Cy5.5 NIR fluorescence visualization of tumor in mouse brain ([2]; U87-Luc, 24 h after tail vein injection): clearly visualized

NCC(=O)CCC(=O)O [5-aminolevulinic acid]
Patients with completely resected glioblastoma [3]: 65%

Cy5.5-TNYL-RAWK-^64Cu-DOTA: ^64Cu-labeled Cy5.5-TNYL-RAWK-DOTA, dual-labeled PET/optical probe ({Cy5.5}-TNYLFSPNGPIARAWK(DOTA)-NH2; also: DOTA holds 64Cu)
μPET/CT visualization of tumors [4]: clearly visualized
μPET/CT visualization of tumors, with cold peptide ([5]; 1 and 24 h, coinjected cold Cy5.5-TNYL-RAWK-DOTA 50 μg/mouse): barely discernible
μPET/CT visualization of tumors, absence of cold peptide ([5]; 1 and 24 h after radiotracer injection, 7.4 MBq): clearly visualized
Binding site in tumor sections (Cy5.5 signal colocalization) [6]: bound only to the tumor microvessels
